In ChEMBL document CHEMBL1156772, “Synthesis, affinity profile and functional activity of potent chiral muscarinic antagonists with a pyrrolidinylfuran structure” (J Med Chem, 2010):

Legend:
[1] = target: T1, Muscarinic acetylcholine receptor M1 (Homo sapiens, UniProt P11229); assay: Displacement of [3H]NMS from human cloned muscarinic M1 receptor expressed in CHO cells by scintillation counting; format: cell-based
T1 sequence (P11229 whole entry): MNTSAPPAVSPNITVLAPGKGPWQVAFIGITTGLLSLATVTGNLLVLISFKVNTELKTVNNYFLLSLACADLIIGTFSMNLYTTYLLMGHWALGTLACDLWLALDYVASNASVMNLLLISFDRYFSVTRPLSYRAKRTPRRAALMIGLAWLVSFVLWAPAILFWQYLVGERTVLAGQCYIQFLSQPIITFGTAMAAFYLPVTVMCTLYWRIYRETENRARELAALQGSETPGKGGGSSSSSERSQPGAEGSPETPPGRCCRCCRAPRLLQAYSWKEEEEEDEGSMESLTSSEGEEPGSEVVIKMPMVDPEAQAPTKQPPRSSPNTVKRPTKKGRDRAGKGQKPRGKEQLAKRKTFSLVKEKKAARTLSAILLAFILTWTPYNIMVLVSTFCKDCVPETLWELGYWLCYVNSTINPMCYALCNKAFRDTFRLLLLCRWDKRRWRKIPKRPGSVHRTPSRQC

[2] = target: T2, Muscarinic acetylcholine receptor M2 (Homo sapiens, UniProt P08172); assay: Displacement of [3H]NMS from human cloned muscarinic M2 receptor expressed in CHO cells by scintillation counting; format: cell-based
T2 sequence (P08172 whole entry): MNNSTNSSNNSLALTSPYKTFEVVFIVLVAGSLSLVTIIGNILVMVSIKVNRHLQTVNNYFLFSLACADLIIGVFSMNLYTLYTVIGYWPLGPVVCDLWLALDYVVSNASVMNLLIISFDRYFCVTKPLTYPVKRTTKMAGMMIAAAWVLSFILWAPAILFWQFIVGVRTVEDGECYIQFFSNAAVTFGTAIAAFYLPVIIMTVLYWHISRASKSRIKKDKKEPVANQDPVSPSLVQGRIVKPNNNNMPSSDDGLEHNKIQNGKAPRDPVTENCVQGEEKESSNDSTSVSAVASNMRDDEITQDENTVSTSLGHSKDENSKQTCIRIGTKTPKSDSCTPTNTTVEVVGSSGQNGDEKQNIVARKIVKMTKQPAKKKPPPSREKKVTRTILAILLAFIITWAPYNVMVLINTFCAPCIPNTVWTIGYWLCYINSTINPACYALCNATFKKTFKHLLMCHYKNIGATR
Method in brief: (§1)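 Equilibrium radioligand binding in CHO cells expressing the human muscarinic subtype, following the authors' earlier protocol.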

[3] = target: Muscarinic acetylcholine receptor M3 (Homo sapiens, UniProt P20309); assay: Displacement of [3H]NMS from human cloned muscarinic M3 receptor expressed in CHO cells by scintillation counting; format: cell-based
[4] = target: T3, Muscarinic acetylcholine receptor M4 (Homo sapiens, UniProt P08173); assay: Displacement of [3H]NMS from human cloned muscarinic M4 receptor expressed in CHO cells by scintillation counting; format: cell-based
T3 sequence (P08173 whole entry): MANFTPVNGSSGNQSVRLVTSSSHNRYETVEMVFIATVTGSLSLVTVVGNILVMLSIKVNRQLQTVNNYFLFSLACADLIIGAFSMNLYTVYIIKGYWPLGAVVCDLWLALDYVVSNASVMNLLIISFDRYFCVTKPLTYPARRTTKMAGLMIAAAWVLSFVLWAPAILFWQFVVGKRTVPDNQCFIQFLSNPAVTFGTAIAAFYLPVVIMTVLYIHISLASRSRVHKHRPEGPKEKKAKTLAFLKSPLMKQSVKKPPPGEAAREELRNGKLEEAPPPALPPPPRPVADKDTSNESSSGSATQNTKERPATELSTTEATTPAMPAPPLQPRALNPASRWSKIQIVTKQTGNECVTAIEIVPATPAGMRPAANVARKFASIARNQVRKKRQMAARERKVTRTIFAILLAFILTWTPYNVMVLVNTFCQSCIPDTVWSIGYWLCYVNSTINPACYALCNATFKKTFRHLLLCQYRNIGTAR

[5] = target: T4, Muscarinic acetylcholine receptor M5 (Homo sapiens, UniProt P08912); assay: Displacement of [3H]NMS from human cloned muscarinic M5 receptor expressed in CHO cells by scintillation counting; format: cell-based; method in brief: as §1
T4 sequence (P08912 whole entry): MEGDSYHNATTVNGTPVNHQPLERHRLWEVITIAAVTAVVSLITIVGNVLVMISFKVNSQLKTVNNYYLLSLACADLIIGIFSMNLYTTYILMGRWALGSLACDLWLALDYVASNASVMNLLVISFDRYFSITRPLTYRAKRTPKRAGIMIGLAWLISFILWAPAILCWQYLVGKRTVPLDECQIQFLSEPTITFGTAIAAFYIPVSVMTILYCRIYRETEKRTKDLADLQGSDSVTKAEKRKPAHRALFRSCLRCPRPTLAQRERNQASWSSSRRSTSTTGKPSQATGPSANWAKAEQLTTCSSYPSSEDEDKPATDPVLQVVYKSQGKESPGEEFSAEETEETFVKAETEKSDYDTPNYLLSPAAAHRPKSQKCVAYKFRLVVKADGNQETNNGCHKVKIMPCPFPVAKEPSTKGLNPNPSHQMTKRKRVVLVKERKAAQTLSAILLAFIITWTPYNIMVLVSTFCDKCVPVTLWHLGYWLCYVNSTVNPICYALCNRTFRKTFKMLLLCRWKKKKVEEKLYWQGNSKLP

[6] = target: T5, Muscarinic receptor 2 (Cavia porcellus) (UniProt Q8VH27); assay: Antagonist activity at muscarinic M2 receptor in guinea pig left atrium assessed as effect on electrically-stimulated inotropic activity after 60 mins; format: functional, tissue-based; conditions: Cardiac atrium
T5 sequence (whole entry): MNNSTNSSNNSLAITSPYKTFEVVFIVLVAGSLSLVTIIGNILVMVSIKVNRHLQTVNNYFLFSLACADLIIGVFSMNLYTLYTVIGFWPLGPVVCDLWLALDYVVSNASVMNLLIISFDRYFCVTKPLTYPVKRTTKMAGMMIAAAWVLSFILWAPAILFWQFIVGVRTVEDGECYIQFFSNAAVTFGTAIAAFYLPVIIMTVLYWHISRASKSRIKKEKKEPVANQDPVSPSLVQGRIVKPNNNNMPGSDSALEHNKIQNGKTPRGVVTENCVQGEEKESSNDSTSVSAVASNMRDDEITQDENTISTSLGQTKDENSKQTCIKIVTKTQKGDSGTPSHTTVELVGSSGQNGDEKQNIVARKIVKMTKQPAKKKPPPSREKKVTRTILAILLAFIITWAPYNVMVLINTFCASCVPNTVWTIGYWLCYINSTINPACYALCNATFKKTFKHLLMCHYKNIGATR

[7] = target: T6, Muscarinic receptor 4 (Cavia porcellus) (UniProt Q8VH25); assay: Antagonist activity at muscarinic M4 receptor in guinea pig lung strips assessed as effect on isotonic contraction after 60 mins; format: functional
T6 sequence (whole entry): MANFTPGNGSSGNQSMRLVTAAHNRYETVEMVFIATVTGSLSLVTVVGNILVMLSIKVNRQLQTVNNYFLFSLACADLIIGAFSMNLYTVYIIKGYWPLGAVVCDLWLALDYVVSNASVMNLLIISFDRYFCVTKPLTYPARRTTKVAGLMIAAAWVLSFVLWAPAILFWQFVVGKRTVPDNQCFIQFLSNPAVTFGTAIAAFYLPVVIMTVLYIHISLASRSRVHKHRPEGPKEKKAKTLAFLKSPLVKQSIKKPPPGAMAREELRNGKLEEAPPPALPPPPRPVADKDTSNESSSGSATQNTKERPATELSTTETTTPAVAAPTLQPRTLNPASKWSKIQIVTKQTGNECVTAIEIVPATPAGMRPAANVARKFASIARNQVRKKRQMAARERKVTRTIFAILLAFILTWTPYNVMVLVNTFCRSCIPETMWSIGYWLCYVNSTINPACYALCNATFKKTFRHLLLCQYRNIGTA

[8] = target: Muscarinic acetylcholine receptor M3 (Cavia porcellus) (UniProt Q8VH26); assay: Antagonist activity at muscarinic M3 receptor in guinea pig ileum assessed as effect on isotonic tension after 60 mins; format: functional, tissue-based
[9] = Antagonist activity at muscarinic M1 receptor in New Zealand rabbit vas deferens assessed as effect on electrically-stimulated muscle contraction after 60 mins; format: functional, Oryctolagus cuniculus

Muscarinic acetylcholine receptor M3 (Cavia porcellus), sequence (Q8VH26 1-587): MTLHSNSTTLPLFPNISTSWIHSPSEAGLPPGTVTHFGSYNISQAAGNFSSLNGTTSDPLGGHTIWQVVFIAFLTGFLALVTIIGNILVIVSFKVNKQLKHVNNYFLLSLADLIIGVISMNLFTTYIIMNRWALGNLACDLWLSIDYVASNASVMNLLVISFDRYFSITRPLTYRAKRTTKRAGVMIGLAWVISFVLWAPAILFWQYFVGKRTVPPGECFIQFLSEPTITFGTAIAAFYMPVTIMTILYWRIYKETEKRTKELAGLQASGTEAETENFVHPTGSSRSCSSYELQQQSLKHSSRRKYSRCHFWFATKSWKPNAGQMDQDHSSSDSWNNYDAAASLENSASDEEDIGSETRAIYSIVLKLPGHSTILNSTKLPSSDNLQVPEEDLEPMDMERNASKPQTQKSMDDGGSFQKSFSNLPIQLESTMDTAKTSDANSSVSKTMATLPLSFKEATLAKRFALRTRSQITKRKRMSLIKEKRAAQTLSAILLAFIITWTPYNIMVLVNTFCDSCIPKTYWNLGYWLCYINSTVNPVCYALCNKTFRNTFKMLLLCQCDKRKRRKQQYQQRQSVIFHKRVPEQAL
Muscarinic acetylcholine receptor M3, sequence (P20309 whole entry): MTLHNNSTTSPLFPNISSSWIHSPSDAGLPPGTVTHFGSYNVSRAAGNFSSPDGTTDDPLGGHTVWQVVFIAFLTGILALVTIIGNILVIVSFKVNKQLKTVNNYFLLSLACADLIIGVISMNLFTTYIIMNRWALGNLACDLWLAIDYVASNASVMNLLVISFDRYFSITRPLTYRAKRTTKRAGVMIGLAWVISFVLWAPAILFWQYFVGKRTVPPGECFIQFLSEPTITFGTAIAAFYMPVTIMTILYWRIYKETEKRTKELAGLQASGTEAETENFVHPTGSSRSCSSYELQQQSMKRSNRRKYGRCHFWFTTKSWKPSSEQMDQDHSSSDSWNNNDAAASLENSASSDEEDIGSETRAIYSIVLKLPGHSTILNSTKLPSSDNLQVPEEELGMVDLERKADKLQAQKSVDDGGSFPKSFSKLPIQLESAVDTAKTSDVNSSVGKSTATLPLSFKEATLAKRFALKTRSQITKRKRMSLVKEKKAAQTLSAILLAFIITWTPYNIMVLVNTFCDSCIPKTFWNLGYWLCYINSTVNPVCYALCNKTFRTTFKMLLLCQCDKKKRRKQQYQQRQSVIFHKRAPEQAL

CN1CCC[C@H]1c1ccc([C@](O)(c2ccccc2)C2CCCCC2)o1
Ki [1]: 0.0229 µM
Ki [2]: 0.0603 µM
Ki [3]: 0.0234 µM
Ki [4]: 0.055 µM
Ki [5]: 0.0275 µM
pKb [6]: 6.65
pKb [7]: 5.84
pKb [8]: 7.66

C[N+]1(C)CCCC1c1ccc(C(c2ccccc2)c2ccccc2)o1 (racemic) [listing 1 of 2 here]
Ki [1]: 0.0115 µM
Ki [2]: 0.0135 µM
Ki [3]: 0.0234 µM
Ki [4]: 0.038 µM
Ki [5]: 0.0316 µM

CN1CCCC1c1ccc(C(c2ccccc2)c2ccccc2)o1 (configuration not stated)
Ki [1]: 0.0427 µM
Ki [2]: 0.0646 µM
Ki [3]: 0.0851 µM
Ki [4]: 0.158 µM
Ki [5]: 0.105 µM
pKb [9]: 6.64
pKb [6]: 6.52
pKb [7]: 5.19
pKb [8]: 6.81

C[N+]1(C)CCCC1c1ccc(C(O)(c2ccccc2)c2ccccc2)o1.[I-] (mixture of isomers)
pKb [9]: 8.46

C[N+]1(C)CCCC1c1ccc(C(O)(c2ccccc2)c2ccccc2)o1 (racemic) [listing 1 of 2 here]
pKb [6]: 7.08
pKb [7]: 6.2
pKb [8]: 7.6

CN1CCCC1c1ccc(C(c2ccccc2)C2CCCCC2)o1 (mixture of isomers)
Ki [1]: 0.0135 µM
Ki [2]: 0.141 µM
Ki [3]: 0.0339 µM
Ki [4]: 0.0776 µM
Ki [5]: 0.055 µM
pKb [6]: 5.36
pKb [7]: < 5
pKb [8]: 7.05

C[N+]1(C)CCCC1c1ccc(C(c2ccccc2)C2CCCCC2)o1 (mixture of isomers)
Ki [1]: 0.00661 µM
Ki [2]: 0.0174 µM
Ki [3]: 0.00891 µM
Ki [4]: 0.0195 µM
Ki [5]: 0.0155 µM
pKb [6]: 6.21
pKb [7]: 5.69
pKb [8]: 7.88

CN1CCCC1c1ccc(C(O)(c2ccccc2)C2CCCCC2)o1 (mixture of isomers)
Ki [1]: 0.00123 µM
Ki [2]: 0.00676 µM
Ki [3]: 0.00776 µM
Ki [4]: 0.0141 µM
Ki [5]: 0.00708 µM
pKb [6]: 6.98
pKb [7]: < 5
pKb [8]: 7.8

C[N+]1(C)CCC[C@H]1c1ccc([C@](O)(c2ccccc2)C2CCCCC2)o1
Ki [1]: 0.00912 µM
Ki [2]: 0.02 µM
Ki [3]: 0.00933 µM
Ki [4]: 0.0331 µM
Ki [5]: 0.012 µM
pKb [6]: 7.32
pKb [7]: 6.16
pKb [8]: 7.95

CN1CCC[C@H]1c1ccc([C@@](O)(c2ccccc2)C2CCCCC2)o1
Ki [1]: 1.23 µM
Ki [2]: 3.24 µM
Ki [3]: 1.66 µM
Ki [4]: 3.09 µM
Ki [5]: 1.55 µM
pKb [6]: 5.95
pKb [7]: < 5
pKb [8]: 6.41

C[N+]1(C)CCC[C@H]1c1ccc([C@@](O)(c2ccccc2)C2CCCCC2)o1
Ki [1]: 0.331 µM
Ki [2]: 0.759 µM
Ki [3]: 0.513 µM
Ki [4]: 2.34 µM
Ki [5]: 0.871 µM
pKb [6]: 5.92
pKb [7]: < 5
pKb [8]: 6.32

CN1CCC[C@@H]1c1ccc([C@@](O)(c2ccccc2)C2CCCCC2)o1
Ki [1]: 0.191 µM
Ki [2]: 0.363 µM
Ki [3]: 0.324 µM
Ki [4]: 0.55 µM
Ki [5]: 0.468 µM
pKb [6]: 6.23
pKb [7]: < 5
pKb [8]: 6.77

C[N+]1(C)CCCC1c1ccc(C(O)(c2ccccc2)c2ccccc2)o1 (racemic) [listing 2 of 2 here]
Ki [1]: 0.0234 µM
Ki [2]: 0.0316 µM
Ki [3]: 0.0363 µM
Ki [4]: 0.0646 µM
Ki [5]: 0.0372 µM

C[N+]1(C)CCC[C@@H]1c1ccc([C@@](O)(c2ccccc2)C2CCCCC2)o1
Ki [1]: 0.0479 µM
Ki [2]: 0.0871 µM
Ki [3]: 0.155 µM
Ki [4]: 0.372 µM
Ki [5]: 0.229 µM
pKb [6]: 6.85
pKb [7]: 6.33
pKb [8]: 6.95

C[N+]1(C)CCCC1c1ccc(C(O)(c2ccccc2)C2CCCCC2)o1 (mixture of isomers)
Ki [1]: 0.00209 µM
Ki [2]: 0.0102 µM
Ki [3]: 0.00724 µM
Ki [4]: 0.0155 µM
Ki [5]: 0.0115 µM
pKb [6]: 7.88
pKb [7]: 5.9
pKb [8]: 8.35

C[N+]1(C)CCCC1c1ccc(C(c2ccccc2)c2ccccc2)o1.[I-] (mixture of isomers)
pKb [9]: 7.91

C[N+]1(C)CCCC1c1ccc(C(c2ccccc2)c2ccccc2)o1 (racemic) [listing 2 of 2 here]
pKb [6]: 7.09
pKb [7]: < 5
pKb [8]: 7.59
